Columns and labels:
Femur [1] = experiment: Biodistribution in CD1 mouse flushed femur at 300 kBq, iv after 60 mins by gamma counting; type: ADME, organism-based; settings: in vivo, 1 h
Procedure, shortened: (§1)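 Female CD-1 mice received [18F]1 (300 kBq) i.v.; 3–6 animals per time point anesthetized at 5, 30, 60 or 120 min p.i., blood and urine collected, animals euthanized by cervical dislocation, organs dissected and weighed. Radioactivity counted in a calibrated gamma counter; % ID/g = tissue counts / initial dose counts / tissue weight; means with SD.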

Heart [2] = experiment: Biodistribution in CD1 mouse heart at 300 kBq, iv after 120 mins by gamma counting; type: ADME, organism-based; settings: in vivo, 2 h
Procedure, shortened: (§2)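 Female CD-1 mice received the 18F tracer iv at 300 kBq in 0.9% NaCl containing 5% ethanol; 3–6 animals per time point (5, 30, 60, 120 min p.i.). Animals anaesthetized, blood and urine collected, killed by cervical luxation, organs dissected and weighed, counted in calibrated gamma counter. %ID/g = tissue counts / initial dose counts / tissue weight; mean with SD.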

Mus musculus [3] = experiment: Biodistribution in CD1 mouse small intestine at 300 kBq, iv after 120 mins by gamma counting; type: ADME, organism-based; settings: in vivo, 2 h; procedure, shortened: as §2
Mus musculus [4] = experiment: Biodistribution in CD1 mouse large intestine at 300 kBq, iv after 120 mins by gamma counting; type: ADME, organism-based; settings: in vivo, 2 h; procedure, shortened: as §2
[5] = Biodistribution in CD1 mouse urine at 300 kBq, iv after 120 mins by gamma counting; type: ADME, organism-based; settings: in vivo, 2 h
Procedure, shortened: (§3)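 Female CD-1 mice received 300 kBq of the radiotracer i.v.; 3–6 animals per time point were anaesthetised at 5, 30, 60 or 120 min p.i. Blood and urine were collected, animals were killed by cervical dislocation, and organs were dissected and weighed. Activity was counted in a calibrated gamma counter and expressed as % injected dose per g wet tissue, mean with SD.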

Femur [6] = experiment: Biodistribution in CD1 mouse femur at 300 kBq, iv after 120 mins by gamma counting; type: ADME, organism-based; settings: in vivo, 2 h; procedure, shortened: as §1
Mus musculus [7] = experiment: Biodistribution in CD1 mouse eye at 300 kBq, iv after 120 mins by gamma counting; type: ADME, organism-based; settings: in vivo, 2 h; procedure, shortened: as §1
[8] = Chemical stability of the compound in 0.9% NaCl solution at pH 7.2 assessed as compound remaining after 2 hrs by radio-HPLC/TLC analysis; type: physicochemical; settings: read-out: Stability
Procedure, shortened: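 Radiotracer incubated 120 min at 40 °C in 0.9% NaCl (pH 7.2), phosphate-saline (0.1 M sodium phosphate, 0.15 M NaCl, pH 7.2) or 0.01 M TRIS–HCl (pH 7.4 at 21 °C). Aliquots were taken at set times and analysed by radio-TLC on silica and by gradient radio-HPLC on RP-18 (MeCN/20 mM ammonium acetate, 254 nm), giving % unchanged tracer; n = 2.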

[9] = Metabolic stability in CD1 mouse brain homogenate assessed as compound remaining at 191 MBq, iv after 60 mins by radio-HPLC/TLC analysis; type: ADME, organism-based; settings: read-out: Stability
Procedure, shortened: (§4)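 Female CD-1 mice were injected with the radiotracer via the tail vein and killed at 30 or 60 min p.i. Whole brains (n = 2 per time) were homogenised in 50 mM TRIS–HCl pH 7.4 at 4 °C and extracted twice with ice-cold acetonitrile. Concentrated extracts were analysed by radio-HPLC and radio-TLC to give % parent versus radiometabolites.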

Brain [10] = experiment: Drug metabolism in CD1 mouse brain homogenates assessed as radiometabolites at 191 MBq, iv after 60 mins by radio-HPLC/TLC analysis; type: ADME, organism-based; settings: in vivo, 1 h; procedure, shortened: as §4
Mus musculus [11] = experiment: Biodistribution in CD1 mouse dorsomedial hyphalmus in brain saggital section at 24 MBq, iv at 45 mins by autoradiography; type: ADME, organism-based; settings: in vivo, 0.75 h
Procedure, shortened: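 Female CD-1 mouse given [18F]1 (24 MBq) i.v. and sacrificed at 45 min. Brain hemispheres frozen in isopentane (−35 °C), cut into 12 µm sagittal cryosections, thaw-mounted, air-dried and exposed to 18F-sensitive storage phosphor screens. Anterior olfactory bulb served as nontarget region for target-to-nontarget ratios.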

Striatum = experiment: Biodistribution in CD1 mouse striatum in brain saggital section at 24 MBq, iv at 45 mins by autoradiography; type: ADME, organism-based; settings: in vivo, 0.75 h
Procedure, shortened: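 Ex vivo autoradiography: female CD-1 mouse given 18F tracer iv (24 MBq), killed 45 min p.i.; brain hemispheres frozen in isopentane (−35 °C), 12 µm sagittal cryostat sections thaw-mounted, air-dried and exposed to 18F-sensitive phosphor screens. Regional uptake compared with anterior olfactory bulb as nontarget region (target-to-nontarget ratio).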

Blood [12] = experiment: Biodistribution in CD1 mouse blood at 300 kBq, iv after 5 mins by gamma counting; type: ADME, organism-based; settings: in vivo; procedure, shortened: as §1
Brain [13] = experiment: Biodistribution in CD1 mouse brain at 300 kBq, iv after 5 mins by gamma counting; type: ADME, organism-based; settings: in vivo; procedure, shortened: as §1
Heart [14] = experiment: Biodistribution in CD1 mouse heart at 300 kBq, iv after 5 mins by gamma counting; type: ADME, organism-based; settings: in vivo; procedure, shortened: as §2
Mus musculus [15] = experiment: Biodistribution in CD1 mouse large intestine at 300 kBq, iv after 5 mins by gamma counting; type: ADME, organism-based; settings: in vivo; procedure, shortened: as §2
[16] = Biodistribution in CD1 mouse urine at 300 kBq, iv after 5 mins by gamma counting; type: ADME, organism-based; settings: in vivo; procedure, shortened: as §3
Pancreas [17] = experiment: Biodistribution in CD1 mouse pancreas at 300 kBq, iv after 5 mins by gamma counting; type: ADME, organism-based; settings: in vivo; procedure, shortened: as §2
Mus musculus [18] = experiment: Biodistribution in CD1 mouse gonads at 300 kBq, iv after 5 mins by gamma counting; type: ADME, organism-based, Gonad; settings: in vivo; procedure, shortened: as §1
Muscle tissue [19] = experiment: Biodistribution in CD1 mouse muscle at 300 kBq, iv after 5 mins by gamma counting; type: ADME, organism-based; settings: in vivo; procedure, shortened: as §2
Mus musculus [20] = experiment: Biodistribution in CD1 mouse eye at 300 kBq, iv after 5 mins by gamma counting; type: ADME, organism-based; settings: in vivo; procedure, shortened: as §1
Blood [21] = experiment: Biodistribution in CD1 mouse blood at 300 kBq, iv after 30 mins by gamma counting; type: ADME, organism-based; settings: in vivo, 0.5 h; procedure, shortened: as §1
Heart [22] = experiment: Biodistribution in CD1 mouse heart at 300 kBq, iv after 30 mins by gamma counting; type: ADME, organism-based; settings: in vivo, 0.5 h; procedure, shortened: as §2
Stomach = experiment: Biodistribution in CD1 mouse stomach at 300 kBq, iv after 30 mins by gamma counting; type: ADME, organism-based; settings: in vivo, 0.5 h; procedure, shortened: as §2
Mus musculus [23] = experiment: Biodistribution in CD1 mouse small intestine at 300 kBq, iv after 30 mins by gamma counting; type: ADME, organism-based; settings: in vivo, 0.5 h; procedure, shortened: as §2
Liver = experiment: Biodistribution in CD1 mouse liver at 300 kBq, iv after 30 mins by gamma counting; type: ADME, organism-based; settings: in vivo, 0.5 h; procedure, shortened: as §2
Kidney = experiment: Biodistribution in CD1 mouse kidney at 300 kBq, iv after 30 mins by gamma counting; type: ADME, organism-based; settings: in vivo, 0.5 h; procedure, shortened: as §2
[24] = Biodistribution in CD1 mouse urine at 300 kBq, iv after 30 mins by gamma counting; type: ADME, organism-based; settings: in vivo, 0.5 h; procedure, shortened: as §3
Pancreas [25] = experiment: Biodistribution in CD1 mouse pancreas at 300 kBq, iv after 30 mins by gamma counting; type: ADME, organism-based; settings: in vivo, 0.5 h; procedure, shortened: as §2
Mus musculus [26] = experiment: Biodistribution in CD1 mouse adrenals at 300 kBq, iv after 30 mins by gamma counting; type: ADME, organism-based, Adrenal gland; settings: in vivo, 0.5 h; procedure, shortened: as §1
Muscle tissue [27] = experiment: Biodistribution in CD1 mouse muscle at 300 kBq, iv after 30 mins by gamma counting; type: ADME, organism-based; settings: in vivo, 0.5 h; procedure, shortened: as §2
Femur [28] = experiment: Biodistribution in CD1 mouse femur at 300 kBq, iv after 30 mins by gamma counting; type: ADME, organism-based; settings: in vivo, 0.5 h; procedure, shortened: as §1
Mus musculus [29] = experiment: Biodistribution in CD1 mouse fat at 300 kBq, iv after 30 mins by gamma counting; type: ADME, organism-based, Adipose tissue; settings: in vivo, 0.5 h; procedure, shortened: as §1
Heart [30] = experiment: Biodistribution in CD1 mouse heart at 300 kBq, iv after 60 mins by gamma counting; type: ADME, organism-based; settings: in vivo, 1 h; procedure, shortened: as §2
[31] = Biodistribution in CD1 mouse urine at 300 kBq, iv after 60 mins by gamma counting; type: ADME, organism-based; settings: in vivo, 1 h; procedure, shortened: as §3

## [18F]CC1OC2(CCN(Cc3ccccc3)CC2)c2ccccc21 (stereo not given)
Femur [1]
  Drug uptake: 1.18 % ID/g
Heart [2]
  Drug uptake: 3.05 % ID/g
Mus musculus [3]
  Drug uptake: 25.9 % ID/g
Mus musculus [4]
  Drug uptake: 1.46 % ID/g
[5]
  Drug uptake: 56.46 % ID/g
Femur [6]
  Drug uptake: 1.92 % ID/g
Mus musculus [7]
  Drug uptake: 1.53 % ID/g
[8]
  remaining at 2 h: 96.9%
[9]
  remaining at 1 h: 79%
Brain [10]
  Drug metabolism: Active
Mus musculus [11]
  Drug uptake: Active
Striatum
  Drug uptake: Active
Blood [12]
  Drug uptake: 0.73 % ID/g
Brain [13]
  Drug uptake: 7.15 % ID/g
Heart [14]
  Drug uptake: 7.33 % ID/g
Mus musculus [15]
  Drug uptake: 0.91 % ID/g
[16]
  Drug uptake: 3.99 % ID/g
Pancreas [17]
  Drug uptake: 11.22 % ID/g
Mus musculus [18]
  Drug uptake: 3.26 % ID/g
Muscle tissue [19]
  Drug uptake: 2.12 % ID/g
Mus musculus [20]
  Drug uptake: 1.89 % ID/g
Blood [21]
  Drug uptake: 0.35 % ID/g
Heart [22]
  Drug uptake: 4.57 % ID/g
Stomach
  Drug uptake: 3.52 % ID/g
Mus musculus [23]
  Drug uptake: 18.82 % ID/g
Liver
  Drug uptake: 6.68 % ID/g
Kidney
  Drug uptake: 9.61 % ID/g
[24]
  Drug uptake: 46.35 % ID/g
Pancreas [25]
  Drug uptake: 16.03 % ID/g
Mus musculus [26]
  Drug uptake: 13.39 % ID/g
Muscle tissue [27]
  Drug uptake: 1.67 % ID/g
Femur [28]
  Drug uptake: 4.34 % ID/g
Mus musculus [29]
  Drug uptake: 1.82 % ID/g
Heart [30]
  Drug uptake: 2.96 % ID/g
[31]
  Drug uptake: 45.5 % ID/g

— ChEMBL document CHEMBL1938297, “Synthesis, radiofluorination and pharmacological evaluation of a fluoromethyl spirocyclic PET tracer for central σ1 receptors and comparison with fluoroalkyl homologs” (Bioorg Med Chem, 2012)
